Hits are enriched below; roughly 2.2% of the tested compounds scored in any of these assays.
p97 inhibitor: human p97 ATPase inhibition | inhibition, % at 8 µM | recombinant p97 ATPase, Kinase-Glo ATP luminescence, 3 h | 220,000 tested, 0.42% active; in the data active = inhibition above about 15%;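 note: 0% = DMSO vehicle and 100% = wells lacking enzyme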
Hck-Nef inh: blocks Nef-activated human Hck kinase; P08631; Recombinant Hck-YEEI plus Nef, Z-Lyte FRET kinase assay; inhibition, % at 20 µM; 220,000 tested, 0.68% active; AID 463187;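 active = Hck-Nef kinase inhibition above about 50%, limit read from the data; inactive = inhibition below that limit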;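 note: 0% = DMSO with Hck plus Nef and 100% = Hck alone without Nef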
Target sequence (P08631 whole entry, looked up): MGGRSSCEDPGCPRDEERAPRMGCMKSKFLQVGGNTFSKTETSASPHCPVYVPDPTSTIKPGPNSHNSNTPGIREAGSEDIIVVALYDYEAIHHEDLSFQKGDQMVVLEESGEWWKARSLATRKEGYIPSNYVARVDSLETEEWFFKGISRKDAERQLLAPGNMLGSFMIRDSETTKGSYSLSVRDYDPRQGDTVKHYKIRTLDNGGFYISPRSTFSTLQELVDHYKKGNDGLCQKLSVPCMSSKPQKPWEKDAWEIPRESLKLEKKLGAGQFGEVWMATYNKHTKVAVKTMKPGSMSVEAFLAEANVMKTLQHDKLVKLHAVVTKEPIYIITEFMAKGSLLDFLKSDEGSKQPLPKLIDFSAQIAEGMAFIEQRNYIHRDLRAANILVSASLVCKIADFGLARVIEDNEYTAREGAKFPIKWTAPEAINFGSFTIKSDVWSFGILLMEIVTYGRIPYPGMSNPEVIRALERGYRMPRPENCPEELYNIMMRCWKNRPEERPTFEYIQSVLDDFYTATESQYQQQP
14-3-3 Bad PPI: disrupts binding of bovine 14-3-3 zeta to phospho-Bad peptide | inhibition, % at 21.7 µM | TR-FRET 14-3-3zeta/Dy647-pBad peptide displacement, 1 h | 220,000 tested, 0.71% active | P63103;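 active = inhibition above about 70%, limit read from the data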;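 note: 0% = full 14-3-3 plus peptide FRET controls and 100% = background without 14-3-3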
PERK inhibitor: human PERK inhibition, primary cell-based screen; 220,000 tested, 0.17% active; inhibition, % at 5.6 µM; CHO PERK-DD fusion, SEAP luminescence translation reporter; Q9NZJ5;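 active = inhibition above the mean inhibition of all tested compounds plus 3 SD, set separately per screening campaign, cut at about 2.9% in these data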;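 note: PERK kinase domain activated by AP20187 dimerizer at 100 nM; 0% = DMSO with dimerizer and 100% = rapamycin at 8.4 µM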
Biofilm kill mix: mixtures killing C. albicans biofilm; inhibition, % at 7.6 µM; C. albicans biofilm persisters + clotrimazole, fluorescence viability; primary screen in compound mixtures of four per well; 120,000 tested, 0.02% active; AID 1242;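 active = inhibition above 30.3% in the primary screen of four-compound pools, then above 30% when the compound was retested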;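 note: compounds exposed to preformed 24 h biofilms for 48 h; 0% = untreated biofilm control and 100% = clotrimazole plus chlorhexidine kill blank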
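Probe or stimulus – Clotrimazole 50 µg/mL co-treatment · System – C. albicans biofilms · Schedule – 24 h biofilm formation, then 48 h compound exposure, 37 °C · Evaluation – percent inhibition of biofilm viability · Technique – 2-h Alamar Blue fluorescence, 535/590 nm excitation/emission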
eIF4E 4G PPI: inhibitors of eIF4E and eIF4G interaction in translation initiation; P63073+Q04637; TR-FRET eIF4E-eIF4GI(517-606) binding, 2 h; inhibition, % at 21.7 µM; 220,000 tested, 0.37% active; AID 782;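 active = inhibition above about 30%, limit read from the data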;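 note: 0% = full FRET control wells and 100% = background wells lacking eIF4GI fragment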
Hck-Nef confirm: confirmation of Hck-Nef kinase inhibitors; shares compounds with Hck-Nef inh; Recombinant Hck-YEEI:Nef, Z-Lyte FRET kinase assay; calls only at 10 µM; 1,300 tested, 28% active; AID 463188;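 active = average inhibition of at least 50%, with Z-scores no higher than 3 in both the phospho-tyrosine peptide and fluorescence counterscreens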
Active calls of the source: *; i = inactive; · = no result given; + = active, no number; [ ] = remark or other dose.

SMILES	p97 inhibitor	Hck-Nef inh	14-3-3 Bad PPI	PERK inhibitor	Biofilm kill mix	eIF4E 4G PPI	Hck-Nef confirm
Nc1c(C(=O)N/N=C/c2ccccc2)cnn1-c1ccccc1	0.7	67.9*	-0.6	-2.1	2.5	-3.5	i
Cc1cc2c(NC(=O)CC(C)(C)CC(=O)O)cccc2nn1	11.5	17.0	-2.5	1.1	21.3	0.7	·
COCCN(CC(=O)NC1CCCCC1)C(=O)CCCC(=O)Nc1ccccn1	2.3	16.5	-3.0	0.3	-0.6	0.9	·
Cc1cccc(OCC(=O)O/N=C(\N)Cc2ccc([N+](=O)[O-])cc2)c1	3.4	6.1	-5.9	0.7	10.3	-0.1	·
COc1ccccc1NC(=O)CCN1C(=O)c2ccccc2S1(=O)=O	2.4	6.8	-3.1	0.8	10.3	2.3	·
COc1ccccc1C(=O)NNC(=O)C(=O)NC(C)C	4.6	59.3*	-5.7	0.8	21.2	-3.1	i
Cc1ccc(SCC(=O)NC(C)(C)C)cc1	1.1	2.2	1.6	-0.1	·	-2.3	·
CCCCS/C(N)=N/N=C/c1ccccc1O	-0.5	1.2	14.1	0.1	·	7.2	·
COc1ccc(C(c2nnnn2C2CCCC2)N2CCN(C3CCCC3)CC2)cc1OC (stereo not drawn)	-7.2	-26.2	56.7	-1.7	·	5.0	·
N#Cc1ccc(N=c2ssnc2Cl)cc1	-5.0	3.7	31.1	0.1	·	26.0	·
CCCCOC(=O)C(C)Nc1n[nH]c(=O)[nH]c1=O (stereo not drawn)	7.5	-0.1	-12.0	2.9*	·	8.7	·
CC(=O)Nc1sc(N/N=C/c2ccc(C)cc2)nc1-c1ccc(C)cc1	6.2	59.6*	-6.0	0.0	19.8	-3.2	i
COc1ccc(Oc2c(C)oc3c(CN(C)C)c(O)ccc3c2=O)cc1	1.4	1.8	7.0	0.3	·	12.6	·
Cc1cccc(C)c1NC(=S)N1CCC(c2ccccc2)C1 (stereo not drawn)	2.8	13.4	-0.9	0.4	15.3	-1.3	·
COCc1cc(C)nc(OCC(=O)N/N=C/c2ccc(-c3cc([N+](=O)[O-])ccc3Cl)o2)c1C#N	2.3	93.2*	-10.9	-0.1	19.1	3.1	i
Nc1ncnc(Oc2cccc3cccnc23)c1[N+](=O)[O-]	2.8	2.6	-7.6	1.4	12.4	1.5	·
COc1ccc(/C=N/Nc2nc(-c3cccnc3)nc3ccccc23)c(OC)c1	-8.5	-34.1	70.3*	-0.3	18.4	11.0	·
O=C(CCc1ccccc1)c1c(O)cc(O)cc1O	·	68.5*	-0.8	·	18.5	-16.9	i
Cc1ccc(-c2nc3c(c(=O)[nH]c(=O)n3Cc3ccccc3)n2C)s1	-2.0	57.9*	53.1	-0.9	20.4	11.5	i
NC(=O)[C@@H]1CC2(CC(c3cccc(NC(=O)[C@@H]4CCC(=O)N4)c3)=NO2)CN1C(=O)Cc1ccc([N+](=O)[O-])cc1 (stereo partly drawn)	·	27.3	-6.3	·	15.5	0.7	·
COc1ccc2[nH]c(O)c(N=NC(=O)Cc3cccs3)c2c1	4.4	51.1*	19.4	1.4	9.0	-2.4	i
CCN1/C(=C/C(=O)c2ccco2)Sc2ccccc21	-4.8	95.4*	7.0	-0.6	·	7.1	·
CCn1c(=O)n(CC(=O)Nc2cccc(OC)c2)c(=O)c2ccccc21	3.5	-9.9	-7.3	-0.3	·	0.7	·
CC(=O)N1N=C(c2cccc([N+](=O)[O-])c2)OC1(C)CC(=O)Nc1ccccc1 (stereo not drawn)	-0.1	5.5	81.1*[fluorescence artefact?]	-0.4	21.5	24.5	·
CCN(CC)C(=O)Cc1c(O)c2ccccc2[nH]c1=O	4.8	55.8*	-0.5	1.3	24.5	0.0	+

Source: PubChem
